From BindingDB's records for doi:10.1016/j.bmcl.2019.05.046 (Peking University, 2019)

Target: Neuronal acetylcholine receptor subunit alpha-7 (Homo sapiens, UniProt P36544)
Assay: Positive allosteric modulation activity at human alpha7 nAChR expressed in Xenopus laevis oocytes assessed as increase in acetylcholine-induced channel current by measuring acetylcholine EC50 at 10 uM at -90 mV holding potential preincubated for 2 mins followed by co-application with acetylcholine for 10 secs by two-electrode voltage clamp method (Rvb = 231.8 +/- 2 uM)
Method in brief: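 ACh concentration-response on α7-expressing Xenopus oocytes, run without compound or after 2 min preincubation with 10 μM compound. Peak currents were normalised to the current evoked by 100 μM ACh alone. Curves were fitted for Emax, ACh EC50 and Hill coefficient, n = 4 per point.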

Chain of Neuronal acetylcholine receptor subunit alpha-7 (P36544 whole entry): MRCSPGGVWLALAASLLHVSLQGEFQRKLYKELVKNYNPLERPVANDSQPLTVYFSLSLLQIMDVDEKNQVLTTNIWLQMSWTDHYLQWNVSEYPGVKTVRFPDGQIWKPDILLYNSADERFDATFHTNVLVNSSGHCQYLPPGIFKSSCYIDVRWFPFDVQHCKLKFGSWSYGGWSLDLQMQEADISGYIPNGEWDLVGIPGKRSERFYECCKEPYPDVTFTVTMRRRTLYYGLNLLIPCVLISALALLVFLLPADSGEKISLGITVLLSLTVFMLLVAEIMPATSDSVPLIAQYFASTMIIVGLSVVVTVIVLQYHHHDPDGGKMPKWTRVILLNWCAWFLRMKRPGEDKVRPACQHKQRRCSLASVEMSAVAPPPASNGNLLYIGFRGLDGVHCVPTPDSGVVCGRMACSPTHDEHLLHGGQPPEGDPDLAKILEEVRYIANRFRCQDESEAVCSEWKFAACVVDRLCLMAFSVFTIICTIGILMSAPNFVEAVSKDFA

Cc1cc(-c2cnc(N)c(C(=O)Nc3c(C)cccc3Cl)c2)ccc1F
EC50: 258 µM
